Data set [1] concerns Hepatitis C virus. Description: Antiviral activity against HCV genotype 1b infected in HuH7/Rep-Feo1b cells at 50 uM by firefly luciferase reporter gene assay. The format is functional, Hepacivirus hominis. To be noted: Huh-7. Put shortly: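 Replicon reporter cells (gt 1b in Huh7/Rep-Feo1b, firefly luciferase; gt 2a in Huh7.5-FGR-JC1-Rluc2A, Renilla luciferase) kept in DMEM with 10% FCS and 0.5 mg/mL G418, 37 °C, 5% CO2. About 1×10^4 cells per well were treated at 50 μM for 48 h in 1.0% DMSO. Luciferase signal was read relative to DMSO-treated cells as % inhibition.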

A short description of data set [2]: Selectivity index, ratio of CC50 for human Huh7.5 cells to EC50 for HCV genotype 2a infected in HuH7.5-FGR-JC1_Rluc2A cells. On the set-up: species or system Huh-7.
Data set [3] deals with Hepatitis C virus. Briefly: Antiviral activity against HCV genotype 1b infected in HuH7/Rep-Feo1b cells by firefly luciferase reporter gene assay. The format is functional, cell-based, Hepacivirus hominis. To be noted: Huh-7. Put shortly:
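Huh7 cells carrying autonomously replicating gt 1b replicon with firefly luciferase reporter; ~1×10^4 cells/well treated 48 h, 1.0% DMSO final. Primary screen at 50 μM; actives titrated over 8–12 quarter-log dilutions. Luciferase signal relative to DMSO-treated controls; EC50 from dose-response curves, mean ± SD of three independent experiments.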

Data set [4] relates to Hepatitis C virus. Description: Antiviral activity against HCV genotype 2a infected in HuH7.5-FGR-JC1_Rluc2A cells by […]. The format is functional, Hepacivirus hominis.
Data set [5] has as its system Hepatitis C virus. Briefly: Antiviral activity against HCV genotype 2a infected in HuH7.5-FGR-JC1_Rluc2A cells at 50 uM by […] luciferase reporter gene assay. The format is functional, Hepacivirus hominis.
The subject of data set [6] is Hepacivirus hominis. Description: Inhibition of recombinant HCV hexa histidine-tagged NS5B Cdelta21 RNA dependent RNA polymerase expressed in Escherichia coli at 50 uM after 60 mins by liquid scintillation counting analysis.
The nature of data set [7]: Selectivity index, ratio of CC50 for human Huh7.5 cells to EC50 for HCV genotype 1b infected in HuH7/Rep-Feo1b cells. On the set-up: species or system Huh-7.
A short description of data set [8]: Cytotoxicity against human Huh7.5 cells after 48 hrs by MTS assay. It counts as cell-based. The note with it: huh-7, 48 h. Put shortly: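 Parental Huh7.5 cells grown in DMEM with 10% FCS without G418, 37 °C, 5% CO2; treated at 6–8 doses for 48 h. Viability by MTS bioreduction to formazan; CC50 as concentration halving MTS conversion relative to DMSO controls, mean ± SD of three independent experiments.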

The subject of data set [9] is Hepatitis C virus (isolate Con1). Briefly: Inhibition of HCV Con1 genotype 1b C-terminal His-tagged NS3 helicase lacking N-terminal protease using fluorescent DNA as substrate at 500 uM. The procedure, abridged: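 Molecular beacon unwinding assay: 12.5 nM NS3h, 5 nM fluorescent DNA substrate, 1 mM ATP, 25 mM MOPS pH 6.5, 1.25 mM MgCl2, 5% DMSO, 5 µg/ml BSA, 0.01% Tween20, 0.05 mM DTT; compounds up to 500 μM.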

Data set [10] can be described thus: Inhibition of HCV Con1 genotype 1b C-terminal His-tagged NS3 helicase lacking N-terminal protease using ATP/RNA as substrate after 15 mins by malachite green-based assy. More on the design: species or system Hepatitis C virus (isolate Con1). The procedure, abridged:
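NS3h (con1 gt 1b, C-terminal His-tag, protease-deleted) at 4 nM with 1 μM polyU RNA (nucleotide), 25 mM MOPS pH 6.5, 1.25 mM MgCl2, 1 mM ATP, 33 µg/ml BSA, 0.07% Tween 20, 0.3 mM DTT, 10% DMSO; started with ATP, 15 min, 37 °C. Phosphate by malachite green, A630. Two-fold series 0.5 mM–0.78 µM, duplicate; variable-slope fit, mean ± SD.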

Data set [11] concerns Internal ribosome entry site (IRES). Description: Effect on HCV IRES-mediated translation infected in human Huh 7.5 cells by dual-glo luciferase assay. The format is cell-based. To be noted: Hepacivirus hominis.
Data set [12] addresses T1, Heme oxygenase 1 (Homo sapiens, UniProt P09601).
T1 sequence (P09601 whole entry): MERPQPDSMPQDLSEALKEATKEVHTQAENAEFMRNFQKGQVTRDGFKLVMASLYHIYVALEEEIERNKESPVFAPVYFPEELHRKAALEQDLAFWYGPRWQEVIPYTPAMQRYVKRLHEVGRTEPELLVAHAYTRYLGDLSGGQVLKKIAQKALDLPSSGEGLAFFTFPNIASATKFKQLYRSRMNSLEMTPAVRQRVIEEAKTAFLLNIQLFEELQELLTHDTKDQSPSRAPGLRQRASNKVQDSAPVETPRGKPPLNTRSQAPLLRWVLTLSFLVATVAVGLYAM
Description: Effect on heme oxygenase-1 (unknown origin)-mediated HCV replication in human MH14 cells transfected with pHO-1-Luc by luciferase reporter gene assay. The format is ADME, cell-based. Put shortly:
(§1)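 MH-14 replicon cells transfected with 300 ng of the reporter plasmid (pCOX-2-FLuc, pHO-1-Luc, pISRE-Luc or p3xARE-Luc); 16 h later treated with compound at 5, 10 and 25 μM or DMSO for 48 h. Firefly luciferase read, normalized to Renilla luciferase for transfection efficiency.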

Data set [13] concerns Hepatitis C virus. Briefly: Antiviral activity against HCV genotype 1b infected in human MH14 cells assessed as inhibition of replication after 48 hrs by RT-PCR analysis. The format is functional. To be noted: Hepacivirus hominis. The procedure, abridged: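 Stable gt 1b subgenomic replicon cells (MH-14), reporter-free, exposed to compound; total RNA isolated by spin-column kit, quantified spectrophotometrically, and HCV RNA measured by quantitative RT-PCR.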

Data set [14] deals with T2, Prostaglandin G/H synthase 2 (Homo sapiens, UniProt P35354).
T2 sequence (P35354 whole entry): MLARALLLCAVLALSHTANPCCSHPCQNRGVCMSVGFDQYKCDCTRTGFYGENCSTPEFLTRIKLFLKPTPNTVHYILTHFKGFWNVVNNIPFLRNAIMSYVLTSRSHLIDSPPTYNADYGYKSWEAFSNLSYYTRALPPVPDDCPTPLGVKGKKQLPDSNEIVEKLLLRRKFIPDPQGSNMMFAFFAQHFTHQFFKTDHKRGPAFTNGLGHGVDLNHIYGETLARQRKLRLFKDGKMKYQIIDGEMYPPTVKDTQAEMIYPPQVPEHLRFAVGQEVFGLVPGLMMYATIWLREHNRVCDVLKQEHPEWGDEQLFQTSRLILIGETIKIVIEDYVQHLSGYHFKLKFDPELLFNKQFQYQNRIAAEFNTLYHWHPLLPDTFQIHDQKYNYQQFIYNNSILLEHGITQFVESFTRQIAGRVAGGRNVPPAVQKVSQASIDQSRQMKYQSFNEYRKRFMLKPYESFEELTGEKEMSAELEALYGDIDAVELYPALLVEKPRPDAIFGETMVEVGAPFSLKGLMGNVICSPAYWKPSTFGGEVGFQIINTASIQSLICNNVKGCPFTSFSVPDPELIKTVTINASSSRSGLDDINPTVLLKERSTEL
Description: Effect on cyclooxygenase-2 (unknown origin)-mediated HCV replication in human MH14 cells transfected with pCOX-2-Fluc by luciferase reporter gene assay. It counts as ADME, cell-based. The procedure, abridged:
as §1

Data set [15] in a line: Effect on interferon-stimulated response element (unknown origin)-mediated HCV replication in human MH14 cells transfected with pISRE-Luc by luciferase reporter gene assay. It counts as ADME, cell-based. The procedure, abridged: as §1
A short description of data set [16]: Effect on anti-oxidant response element (unknown origin)-mediated HCV replication in human MH14 cells transfected with p3xARE-Luc by luciferase reporter gene assay. It counts as ADME, cell-based. Put shortly: as §1

Molecules are shown by their SMILES. pEC50, pIC50: −log10 of the molar value. Calls of active or inactive are those of the source. No cut-off for these calls is given here.

For the molecule `COc1ccc(-c2cc3c(n2Cc2ccccc2)CCCC3)cc1`, the results for the inhibition at 50 µM in data set [1] and in data set [5] were 99% and 96%, respectively. The “Ratio CC50/EC50” value in data set [2] is given as 28; in [7], 12. The pEC50 is 4.93 in data set [3] and 5.31 in [4]. The inhibition entry in data set [6] and in data set [9] was “inactive” in each case. Further, in [8], half-maximal cytotoxicity (CC50) was put at 137 µM. In data set [10], this molecule gave a pIC50 of less than 3.00.
Regarding `Nc1ccc(-c2cc3c(n2Cc2ccccc2)CCCC3)cc1`, the inhibition at 50 µM in data set [1] was 66%; in data set [5], 88%. In addition, the “Ratio CC50/EC50” value in [2] is reported as 13; in data set [7] it was 9. Moreover, the pEC50 in [3] is 4.91; in [4] it was 5.06. Also, the inhibition entry in [6] and in [9] was “inactive” each time. Also, in data set [8], the CC50 amounted to 110 µM. The molecule also showed a pIC50 in [10] of 3.38.
For the molecule `O=[N+]([O-])c1ccc(-c2cc3c(n2Cc2ccccc2)CCCC3)cc1`, the inhibition at 50 µM was found to be 75% in [1] and 98% in [5]. For the same molecule, the results for the “Ratio CC50/EC50” value in data set [2] and in data set [7] were 27 and 13, respectively. The results for the pEC50 in data set [3] and in [4] were 4.82 and 5.14, respectively. Further, the inhibition result in data set [6] and in data set [9] was “inactive” throughout. This molecule also came in with a CC50 in [8] of more than 200 µM. The pIC50 in data set [10] is less than 3.00.
Regarding `Fc1ccc(-n2c(-c3ccccc3)cc3c2CCCC3)cc1`, the inhibition at 50 µM in data set [1] came to 71%; in data set [5] it was 66%. Besides, the “Ratio CC50/EC50” value in [2] is listed as more than 16; in data set [7], more than 7. Besides, the pEC50 is 4.53 in data set [3] and 4.91 in data set [4]. Moreover, the inhibition result in data set [6] and in [9] was “inactive” throughout. The molecule further displayed a CC50 in data set [8] of more than 200 µM. The molecule also showed a pIC50 in data set [10] of less than 3.00.
For `c1ccc(Cn2c(-c3ccccc3)cc3c2CCCC3)cc1`, the inhibition entry in data set [11], in data set [6] and in data set [9] was “inactive” each time. Moreover, the figures for the inhibition at 50 µM in data set [1] and in data set [5] were 95% and 99%, respectively. Besides, the entries for the “Ratio CC50/EC50” value in data set [2] and in [7] were 32 and 10, respectively. The pEC50 in data set [3] was 5.10; in data set [4], 5.59. Also, the “inhibition (INH)” value in [12], in data set [14], in data set [15] and in data set [16] was “Not Active” throughout. Also, the inhibition entry in data set [13] is “Dose-dependent effect”. The same molecule yielded a CC50 in [8] of 80.8 µM. In data set [10], this molecule had a pIC50 of less than 3.00.
As to `CC(C)(C)OC(=O)N1CC(=O)[C@]2(C)CCN(Cc3ccccc3)[C@@H]2C1` (relative stereo), the inhibition at 50 µM worked out at 73% in [1] and 98% in data set [5]. For the same molecule, the entries for the “Ratio CC50/EC50” value in data set [2] and in data set [7] were more than 19 and 5, respectively. In addition, the pEC50 in [3] was 4.61; in [4], 5.22. The same molecule yielded a CC50 in [8] of 115 µM.

The values are drawn from ChEMBL document CHEMBL3414521, “Discovery of the 2-phenyl-4,5,6,7-Tetrahydro-1H-indole as a novel anti-hepatitis C virus targeting scaffold” (Eur J Med Chem, 2015).
